The test system of data set [1] is Human alphaherpesvirus 1. The data set can be described thus: In Vitro antiviral activity against HSV-1 at 0.5 ug/mL concentration. It is filed as functional. The procedure, abridged:
(§1)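 Mouse embryo cell cultures infected with HSV-1 were exposed to compound at 0.05, 0.5, 5, 50 and 500 μg/mL for 3 days. Infected cultures were then inspected macro- and microscopically, and reduction or inhibition of virus-induced cell destruction was scored. Aciclovir, 5-ethyldeoxyuridine and PMEG served as reference drugs.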

Data set [2] relates to Human alphaherpesvirus 1. Nature of the data set: In Vitro antiviral activity against HSV-1 at 5 ug/mL concentration. It is filed as functional. The procedure, abridged: as §1
Data set [3] has as its system Human alphaherpesvirus 1. The data set can be described thus: In Vitro antiviral activity against HSV-1 at 50 ug/mL concentration. It is filed as functional. The method in brief: as §1
Data set [4] relates to Human alphaherpesvirus 1. The data set can be described thus: In Vitro antiviral activity against HSV-1 at 500 ug/mL concentration. Type of data set: functional. The procedure, abridged: as §1
Data set [5] in a line: In Vitro cytotoxicity against HSV-1 at 5 ug/mL concentration. Type of data set: organism-based. The settings on record: human alphaherpesvirus 1, in vitro. The procedure, abridged: (§2)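 Uninfected mouse embryo cell cultures were exposed to compound at 0.05, 0.5, 5, 50 and 500 μg/mL for 3 days. Cultures were then examined macro- and microscopically, and growth inhibition or disruption of the cells was taken as cytotoxicity.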

Data set [6] is described as follows: In Vitro cytotoxicity […] at 50 ug/mL concentration. Type of data set: organism-based. The procedure, abridged: as §2
Data set [7] is described as follows: In Vitro cytotoxicity […] at 500 ug/mL concentration. It is filed as organism-based. The method in brief:
as §2

The test system of data set [8] is Human alphaherpesvirus 1. Nature of the data set: In Vitro antiviral activity against HSV-1 at 0.05 ug/mL concentration. Type of data set: functional. The procedure, abridged: as §1

As a reminder, the inhibition is the percentage by which the read-out fell short of the control. A low value points to little suppression.

`O=[N+]([O-])c1c(O)nc(O)nc1NCCCCO` yielded an inhibition at 0.5 µg/mL in the data set with Human alphaherpesvirus 1 [1] of 0%. This molecule gave an inhibition at 5 µg/mL with Human alphaherpesvirus 1 [2] of 0%. Also, in the data set on Human alphaherpesvirus 1 [3], testing at 50 µg/mL gave an inhibition of 0%. This molecule gave an inhibition at 500 µg/mL in the data set with Human alphaherpesvirus 1 [4] of 0%. In addition, in data set [5], the inhibition at 5 ug/mL came out at 0%. The inhibition at 50 ug/mL in data set [6] worked out at 0%. This molecule had an inhibition at 500 ug/mL in data set [7] of 0%. The molecule also had an inhibition at 0.05 µg/mL in the data set on Human alphaherpesvirus 1 [8] of 0%.
`Nc1nc(O)c([N+](=O)[O-])c(NCCCCO)n1` gave an inhibition at 0.5 µg/mL in the data set on Human alphaherpesvirus 1 [1] of 0%. Further, in the data set with Human alphaherpesvirus 1 [2], at 5 µg/mL the inhibition was 0%. 50 µg/mL produced 0% inhibition with Human alphaherpesvirus 1 [3]. This molecule had an inhibition at 500 µg/mL in the data set with Human alphaherpesvirus 1 [4] of 0%. Also, the inhibition at 5 ug/mL in data set [5] came out at 0%. In data set [6], this molecule gave an inhibition at 50 ug/mL of 0%. In data set [7], this molecule gave an inhibition at 500 ug/mL of 100%. In the data set on Human alphaherpesvirus 1 [8], this molecule gave an inhibition at 0.05 µg/mL of 0%.
In the case of `Nc1nc(O)c([N+](=O)[O-])c(NCCOCP(=O)(O)O)n1`, at 0.5 µg/mL the inhibition in the data set on Human alphaherpesvirus 1 [1] was 0%. The molecule further gave an inhibition at 5 µg/mL in the data set with Human alphaherpesvirus 1 [2] of 0%. 50 µg/mL produced 0% inhibition in the data set with Human alphaherpesvirus 1 [3]. The inhibition at 500 µg/mL in the data set on Human alphaherpesvirus 1 [4] amounted to 0%. In data set [5], this molecule had an inhibition at 5 ug/mL of 0%. The molecule also registered an inhibition at 50 ug/mL in data set [6] of 0%. In addition, the inhibition at 500 ug/mL in data set [7] is 0%. In the data set with Human alphaherpesvirus 1 [8], this molecule gave an inhibition at 0.05 µg/mL of 0%.
On to `OCCCCNc1cc(O)nc(O)n1`, for which the inhibition at 0.5 µg/mL in the data set with Human alphaherpesvirus 1 [1] amounted to 0%. Also, the inhibition at 5 µg/mL in the data set with Human alphaherpesvirus 1 [2] stood at 0%. In the data set with Human alphaherpesvirus 1 [3], this molecule registered an inhibition at 50 µg/mL of 0%. This molecule also gave an inhibition at 500 µg/mL in the data set on Human alphaherpesvirus 1 [4] of 0%. The inhibition at 5 ug/mL in data set [5] was 0%. Further, the inhibition at 50 ug/mL in data set [6] is 0%. The same molecule gave an inhibition at 500 ug/mL in data set [7] of 25%. In addition, the inhibition at 0.05 µg/mL in the data set with Human alphaherpesvirus 1 [8] turned out to be 0%.
`Nc1nc(Cl)cc(NCCCCO)n1`: the inhibition at 0.5 µg/mL with Human alphaherpesvirus 1 [1] turned out to be 0%. This molecule also displayed an inhibition at 5 µg/mL with Human alphaherpesvirus 1 [2] of 0%. At 50 µg/mL the inhibition in the data set with Human alphaherpesvirus 1 [3] was 0%. The molecule further registered an inhibition at 500 µg/mL in the data set on Human alphaherpesvirus 1 [4] of 0%. This molecule also returned an inhibition at 5 ug/mL in data set [5] of 0%. The molecule also showed an inhibition at 50 ug/mL in data set [6] of 0%. Further, in data set [7], the inhibition at 500 ug/mL was 50%. This molecule also returned an inhibition at 0.05 µg/mL in the data set on Human alphaherpesvirus 1 [8] of 0%.
As to `Nc1nc(O)c(N)c(NCCOCP(=O)(O)O)n1`, 0.5 µg/mL produced 100% inhibition with Human alphaherpesvirus 1 [1]. The molecule further returned an inhibition at 5 µg/mL in the data set with Human alphaherpesvirus 1 [2] of 100%. In addition, the inhibition at 500 ug/mL in data set [7] stood at 75%. The molecule further gave an inhibition at 0.05 µg/mL with Human alphaherpesvirus 1 [8] of 50%.
In the data set on Human alphaherpesvirus 1 [1], `Nc1nc(O)c2ncn(COCCP(=O)(O)O)c2n1` gave an inhibition at 0.5 µg/mL of 100%. In the data set on Human alphaherpesvirus 1 [8], this molecule registered an inhibition at 0.05 µg/mL of 100%.
Turning to `Nc1nc(O)cc(NCCCCO)n1`, the inhibition at 0.5 µg/mL with Human alphaherpesvirus 1 [1] was determined as 0%. Besides, the inhibition at 5 µg/mL in the data set on Human alphaherpesvirus 1 [2] turned out to be 0%. Besides, in the data set on Human alphaherpesvirus 1 [3], the inhibition at 50 µg/mL is 0%. Also, in the data set with Human alphaherpesvirus 1 [4], 500 µg/mL produced 0% inhibition. Moreover, in data set [5], the inhibition at 5 ug/mL is 0%. Further, in data set [6], the inhibition at 50 ug/mL came out at 0%. In data set [7], this molecule registered an inhibition at 500 ug/mL of 0%. The same molecule came in with an inhibition at 0.05 µg/mL in the data set on Human alphaherpesvirus 1 [8] of 0%.
With `OCCCCNc1nc(O)nc(O)c1I`, in the data set with Human alphaherpesvirus 1 [1], testing at 0.5 µg/mL gave an inhibition of 0%. Also, the inhibition at 5 µg/mL with Human alphaherpesvirus 1 [2] was 0%. For the same molecule, the inhibition at 50 µg/mL with Human alphaherpesvirus 1 [3] worked out at 0%. The molecule also displayed an inhibition at 500 µg/mL in the data set with Human alphaherpesvirus 1 [4] of 0%. Moreover, in data set [5], the inhibition at 5 ug/mL came out at 0%. The same molecule registered an inhibition at 50 ug/mL in data set [6] of 100%. Besides, the inhibition at 500 ug/mL in data set [7] stood at 100%. This molecule came in with an inhibition at 0.05 µg/mL with Human alphaherpesvirus 1 [8] of 0%.
Take `Nc1nc2c(ncn2COCCO)c(=O)[nH]1` [ACYCLOVIR]: the inhibition at 0.5 µg/mL with Human alphaherpesvirus 1 [1] was 100%. Further, the inhibition at 5 µg/mL in the data set on Human alphaherpesvirus 1 [2] turned out to be 100%. Further, the inhibition at 50 µg/mL in the data set with Human alphaherpesvirus 1 [3] was determined as 100%. In the data set with Human alphaherpesvirus 1 [4], this molecule registered an inhibition at 500 µg/mL of 100%. The molecule also showed an inhibition at 5 ug/mL in data set [5] of 0%. This molecule yielded an inhibition at 50 ug/mL in data set [6] of 0%. Moreover, in data set [7], the inhibition at 500 ug/mL came out at 0%. The molecule also yielded an inhibition at 0.05 µg/mL with Human alphaherpesvirus 1 [8] of 100%.
Take `CCc1cn([C@H]2C[C@H](O)[C@@H](CO)O2)c(=O)[nH]c1=O` [EDOXUDINE]: testing at 0.5 µg/mL in the data set on Human alphaherpesvirus 1 [1] gave an inhibition of 25%. For the same molecule, in the data set with Human alphaherpesvirus 1 [2], the inhibition at 5 µg/mL worked out at 100%. In the data set with Human alphaherpesvirus 1 [3], testing at 50 µg/mL gave an inhibition of 100%. For the same molecule, the inhibition at 500 µg/mL in the data set with Human alphaherpesvirus 1 [4] is 100%. This molecule gave an inhibition at 5 ug/mL in data set [5] of 0%. For the same molecule, the inhibition at 50 ug/mL in data set [6] came to 0%. For the same molecule, the inhibition at 500 ug/mL in data set [7] was 0%. Moreover, the inhibition at 0.05 µg/mL with Human alphaherpesvirus 1 [8] was 0%.
